Screen size: about 2,500 compounds; about 1,200 (48%) were called active. So high a share suggests a set chosen from earlier hits. The list shows a part of the results. Unmarked numbers belong to inactive results.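 The calls were made as follows: active = mean activation above the low control average plus 3 SD, as set in the primary screen (cut at about 12% in these data); inactive = the rest.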

From PubChem BioAssay AID504383 (The Scripps Research Institute Molecular Screening Center, 2011) come the findings set out here.

This experiment addresses Troponin I, cardiac muscle (Homo sapiens) + Troponin T, cardiac muscle (Homo sapiens) + Troponin C, slow skeletal and cardiac muscles (Homo sapiens) (UniProt P19429+P45379+P63316). Nature of the experiment: cardiac RTF calcium sensitivity activators, confirmation, biochemical, IANBD-TnC fluorescence, triplicate (AID 504383).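 Also: 0% = DMSO at 0.472 mM calcium and 100% = DMSO at 2.9 mM calcium.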 The following applies: IANBD-labeled cardiac RTF, Ca2+ sensitivity fluorescence; at 7.2 µM; hits give high values; scaled from EC20 to saturating calcium; tested at EC20 calcium, 0.472 mM. In short, it runs like this: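 material = labelled regulated thin filaments | probe or stimulus = Ca2+ 0.472 mM, EC20 level | dosing = single nominal compound dose of 7.2 µM | schedule = 15 min at 25 °C | signal = fluorescence intensity of labelled filaments | evaluation = fluorescence gain scaled between EC20 and EC100 calcium controls | benchmarks = low control EC20 calcium, high control EC100 calcium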
Consider `CC1=C/C(=C\C=C(C#N)C#N)N(C)c2ccccc21`, for which the activation is 8.37%. Turning to `CCC1(CC)C(=O)Nc2ccccc21`, the activation was 5.14%. The value for `CCOC(=O)CCC(=O)NCc1ccc2c(c1)cc(C)n2C` was 11.9% (active); that for `CCCNC(=S)N1CCC(NC(=O)C23CC4CC(CC(C4)C2)C3)CC1` was 8.77%; that for `CCOc1cc(/C=C(\C#N)c2nc(-c3cccs3)c(NC(C)=O)s2)ccc1O` was 0.64%. As to `Cc1nc2c(C#N)cnn2c2c1CCN(Cc1ccccc1)N2C`, the activation was 389% (active). As for `O=C(c1ccccc1C(=O)N1CCN(c2ccccc2)CC1)N1CCN(c2ccccc2)CC1`, the activation is 0.49%. On to `Cn1c(=O)cc(N)n(Cc2ccccc2)c1=O`, for which the activation is 42.5% (active). Consider `O=c1[nH]c2ccc(N=Cc3c(O)ccc4cc(Br)ccc34)cc2[nH]1`, for which the activation was 0.37%. Consider `C=CCOc1ccc(CNc2ccc3[nH]c(=O)[nH]c3c2)cc1OCC`, for which the activation was 25% (active).

In the case of `COc1ccc(NC(=O)CCN2CCCC2)c(OC)c1`, the activation was 80.7% (active). In the case of `CC(C)NC(=O)/C(C#N)=C/c1ccc(N(C)C)o1`, the activation is 7.34%.

As for `O=C(NC1CCCCC1)C(c1ccc(F)cc1)N(Cc1ccccc1)C(=O)CN1C(=O)c2ccccc2S1(=O)=O` (configuration not stated), the activation was 165% (active). For `N#CC1=C(N)SC(N)=C(C#N)C1c1cccc(O)c1`, the activation is 6.27%. With `CCN(CC)c1ccc(/C=c2\sc3nnc(-c4ccccc4Cl)n3c2=O)cc1`, the activation was 72.8% (active).

In the case of `COC(=O)CCCNC(=O)CCc1nnc(-c2ccc(-c3ccccc3)cc2)o1`, the activation is 10.8%. Take `CC(=O)c1cc(NC(=O)c2ccc(Cl)cc2)c(=O)oc1/C=C/N(C)C`: the activation is 5.44%.

As for `Cc1ccccc1NC(=S)Nc1ccc(Br)cc1`, the activation is 9.23%. `CCNC(=S)NNC(=O)CCn1cc(C)cn1`: the activation was 6.76%.

In the case of `Cc1cccc(C)c1NC(=O)CNC(=O)Cc1ccc(Br)cc1`, the activation is 10.9%.

Turning to `NC(=O)CC[C@@H]1NC(=O)[C@H](Cc2ccc(O)cc2)NC(=O)c2cc([N+](=O)[O-])cc(F)c2OCC[C@@H](C(N)=O)NC1=O`, the activation is 0.64%. Take `CCC(CC)c1nc(C#N)c(NC(C)c2ccccc2)o1` (configuration not stated): the activation was 3.34%.

For the compound `COc1cc(C2C=C(c3cccs3)Nc3ncnn32)cc(OC)c1OC` (configuration not stated), the activation is 12.2% (active). As for `Cc1ccc(N2C(=O)[C@@H]3[C@H](C2=O)C2CCCN2[C@@H]3C(=O)c2ccccc2)cc1` (some centres not stated), the activation was 290% (active). For `COc1ccc(/C=C2\SC(c3ccc(C)cc3)=NC2=O)cc1OC`, the activation is 12.9% (active). Next, `CCOC(=O)c1c(C)oc2c1c(C=NCCO)c(O)c1ccccc12`: 4.94%; `CCOC(=O)c1c(NC(=O)CSc2nc3cc(Cl)ccc3c(=O)n2Cc2ccco2)sc(C(=O)N(C)C)c1C`: 9.02%; `O=C1CCC/C(=N/NC(=O)c2sc3ccccc3c2Cl)C1`: 7.01%. As to `Cc1ccc(C(=O)N2C(=O)C(c3ccccc3)Oc3ccccc32)cc1` (configuration not stated), the activation is 5.01%. Consider `CC(=O)Nc1ccc(N2C(=O)c3cccc4c(O)ccc(c34)C2=O)cc1`, for which the activation was 2.36%. `O=C(CN1C(=O)NC2(CCCCC2)C1=O)Nc1ccccc1Cl`: the activation was 12.1% (active). As to `CCN(CC)c1ccc2cc(-c3nc4ccccc4n3C)c(=O)oc2c1`, the activation is 6.19%.

Regarding `COc1cccc(C(=O)NC2CC3CCCC(C2)N3CC(=O)Nc2ccc(N(C)C)cc2)c1` (configuration not stated), the activation was 21.3% (active). The value for `CCN1C(=O)[C@@H]2Cc3c([nH]c4ccccc34)C(c3ccc(OC)cc3)N2C1=S` (some centres not stated) was 6.48%; that for `CC1CN(c2ccc(NS(=O)(=O)c3ccccc3)cc2C(=O)O)CC(C)O1` (configuration not stated) was 98.7% (active); that for `O=C(Nc1cnn(Cc2c(Cl)cccc2Cl)c1)C(c1ccccc1)c1ccccc1` was 4.3%.

As for `COc1ccc(/C=c2\s/c(=C/C(=O)c3ccc(C)cc3)[nH]c2=O)cc1OC`, the activation was 1.66%. For `CCCN1C(=O)/C(=C/c2ccc(N3CCCC3)c(C)c2)NC1=S`, the activation is 8.1%. Consider `NC(=O)c1ccccc1N/C=C/C(=O)c1ccc(Cl)cc1Cl`, for which the activation is 19% (active). The value for `Fc1ccc(CNCc2ccc(Br)cc2)cc1` was 10.4%; that for `Cn1cnnc1Sc1nc2ccccc2nc1NS(=O)(=O)c1ccccc1` was 26.2% (active); that for `COc1ccc(OC)c(/C=C2\N=C(c3ccccc3)OC2=O)c1` was 33.8% (active).

For the compound `O=S1(=O)CCOC[C@H](CC2CCCCC2)N1Cc1ccccc1`, the activation is 3.3%. As for `Cc1ccc(CNC(=O)c2ccc(S(=O)(=O)N3CCCCC3)cc2)cc1`, the activation is 6.31%. The value for `COc1cccc(/C(O)=C/c2nc3ccc(C(=O)NCCc4cccc(C)c4)cc3[nH]c2=O)c1` was 9.81%; that for `C/C(O)=c1/ccc2cccc3nc(C)nc1c23` was 62.2% (active).

For `CCN(CC)c1ccc(-c2sc(Nc3ccccc3)n[n+]2-c2ccc(F)cc2)cc1`, the activation was 18.7% (active). Turning to `CCOc1ccc2cc(/C=C/C(=O)c3ccco3)c(Cl)nc2c1`, the activation was 4.88%.

`N#C/C(=C\c1ccc(N2CCCCC2)o1)C(=O)Nc1cccc(Br)c1`: the activation was 5.9%. The value for `COc1ccc(OC)c(/C=C2/Sc3ccccc3C2=O)c1` was 5.85%; that for `O=C(NCc1ccco1)c1cccc2c1C(=O)c1ccc(N3CCC(Cc4ccccc4)CC3)cc1S2(=O)=O` was 63.9% (active); that for `COC(=O)c1ccc(-c2ccc(F)cc2)nc1C` was -3.68%.

With `NC(=O)c1ccc(NC(=O)COC(=O)c2c3c(nc4ccccc24)/C(=C\c2ccc4c(c2)OCO4)CCC3)cc1`, the activation is 11.7% (active). Next, `O=C(Nn1cnnc1)c1cc([N+](=O)[O-])cc([N+](=O)[O-])c1`: 11.3%; `Cc1nccc(-c2cccc(N/N=C(\C#N)C(=O)c3ccccc3)c2)n1`: 6.06%. Consider `COc1cc(OC)c(C(=O)OC(C)C(=O)Nc2cccc(C(F)(F)F)c2)cc1OC` (configuration not stated), for which the activation was 32.5% (active). As to `CC(=O)Nc1ccc(S(=O)(=O)Nc2nc3ccccc3nc2Nc2ccc(N)cc2)cc1`, the activation was 5.97%. For `CSCCC(NC(=O)c1ccccc1Cl)C(=O)N1CCC1` (configuration not stated), the activation was 3.34%.

In the case of `N=c1c2c(ncn1Cc1ccco1)Oc1cc(O)ccc1C2c1ccccc1` (configuration not stated), the activation is 127% (active). As for `O=C(N/N=C/c1ccc2c(c1)OCO2)/C(=C/c1ccc2c(c1)OCO2)NC(=O)c1ccccc1`, the activation is 11.7% (active). For the compound `N#C/C(=C/c1ccc(-c2ccccc2)o1)c1nc(-c2cccs2)cs1`, the activation is 105% (active). For `Cc1ccc(C(=O)Nc2ccc3c(c2)ncn3C)cc1`, the activation is 27.7% (active).
